Experiments:
human Gal-1 = human Gal-1 (Homo sapiens, UniProt P09382); assay: Fluorescence spectroscopy binding constant, Gal-1; conditions: for Gal-1 Ka: fluorescence, modified Stern–Volmer plot, 25 mM Tris-HCl pH 8
In short: (§1)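 Human Gal-1 was cloned into pET-28a(+), expressed in E. coli BL21(DE3) and purified by Ni2+-NTA. Gal-3 and LdPase were produced similarly. Buffers: Gal-1 and Gal-3 in 25 mM Tris-HCl pH 8; LdPase in sodium phosphate pH 7. Intrinsic emission was scanned 300–400 nm (excitation 280 nm, 100 nm min−1) across ligand concentrations. Ka came from a modified Stern–Volmer plot of the log quenching term (F0 = no ligand, F = with ligand) versus log ligand concentration.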

human Gal-3 = human Gal-3 (Homo sapiens, UniProt P17931); assay: Fluorescence spectroscopy binding constant, Gal-3; conditions: for binding to Gal-3 compared to Gal-1: fluorescence spectroscopy; for Gal-3 Ka: fluorescence, 25 mM Tris-HCl pH 8
Sequence of human Gal-3 (P17931 whole entry): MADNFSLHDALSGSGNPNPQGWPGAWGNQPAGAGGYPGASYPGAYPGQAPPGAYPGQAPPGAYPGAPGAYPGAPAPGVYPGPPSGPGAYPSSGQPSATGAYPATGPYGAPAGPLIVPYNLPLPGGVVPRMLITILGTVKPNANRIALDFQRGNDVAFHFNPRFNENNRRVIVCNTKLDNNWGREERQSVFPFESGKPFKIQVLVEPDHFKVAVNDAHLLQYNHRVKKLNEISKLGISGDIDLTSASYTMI
In short: as §1

[1] = system: Leishmania donovani phosphatase (LdPase); assay: Fluorescence spectroscopy binding, LdPase
In short: as §1

Gal-1 = Gal-1 ELISA enzymatic assay; type: cell-based, human; conditions: 20 μM, 24 h, HCT-116 cells
In short: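 HCT-116 cells were treated with test compound at 20 μM for 24 h, and the secreted-protein supernatant was collected. Equal amounts were diluted 2-fold in calibrator diluent and incubated 2 h at room temperature with shaking on human Gal-1 ELISA plates (commercial kit, manufacturer's protocol), then washed. HRP-conjugated Gal-1 polyclonal antibody was added for 2 h, then substrate for 30 min, then stop solution. Absorbance was read at 450 nm.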

Sequence of human Gal-1 (P09382 whole entry): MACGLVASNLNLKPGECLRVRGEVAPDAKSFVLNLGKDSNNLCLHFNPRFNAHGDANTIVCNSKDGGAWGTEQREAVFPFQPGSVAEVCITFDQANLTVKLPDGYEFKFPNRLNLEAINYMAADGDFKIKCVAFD

Substance | Gal-1 Ka (human Gal-1) | binding to Gal-3 compared to Gal-1 (human Gal-3) | Gal-3 Ka (human Gal-3) | binding to LdPase [1] | % Inhibition (EA) (Gal-1) | Gal-1 binding constant (Ka) (human Gal-1; fluorescence spectroscopy)
2-(2,6-Dimethylmorpholino)-N-(5-(2-oxo-2H-chromen-3-yl)thiazol-2-yl)acetamide [Compound 10e] | 6.5 10^4 M^−1 | – | – | – | – | –
2-(4-(2-Hydroxyethyl)piperazin-1-yl)-N-(5-(2-oxo-2H-chromen-3-yl)thiazol-2-yl)acetamide [Compound 10c] | 4.1 10^4 M^−1 | – | – | – | – | –
2-(4-(2-Methoxyphenyl)piperazin-1-yl)-N-(5-(2-oxo-2H-chromen-3-yl)thiazol-2-yl)acetamide [Compound 10g] | 9.8 10^4 M^−1 | significantly lower binding | 1.0 10^−6 M^−1 | no detectable binding | 58.19 ± 3.28% | 98000 M⁻¹
2-(4-(4-Nitrophenyl)piperazin-1-yl)-N-(5-(2-oxo-2H-chromen-3-yl)thiazol-2-yl)acetamide [Compound 10h] | – | – | – | – | <10% | –
2-(4-Ethylpiperazin-1-yl)-N-(5-(2-oxo-2H-chromen-3-yl)thiazol-2-yl)acetamide [Compound 10b] | 2.1 10^4 M^−1 | – | – | – | – | –
2-(4-Methylpiperidin-1-yl)-N-(5-(2-oxo-2H-chromen-3-yl)thiazol-2-yl)acetamide [Compound 10i] | – | – | – | – | <10% | –
N-(5-(2-Oxo-2H-chromen-3-yl)thiazol-2-yl)-2-(4-(pyridin-2-yl)piperazin-1-yl)acetamide [Compound 10f] | 9.3 10^4 M^−1 | significantly lower binding | 1.1 10^−6 M^−1 | no detectable binding | 80.57 ± 1.77% | –
N-(5-(2-Oxo-2H-chromen-3-yl)thiazol-2-yl)-2-(4-phenylpiperazin-1-yl)acetamide [Compound 10d] | 6.6 10^4 M^−1 | – | – | – | 56.73 ± 2.13% | –
N-(5-(2-Oxo-2H-chromen-3-yl)thiazol-2-yl)-2-(piperazin-1-yl)acetamide [Compound 10a] | 8.8 10^4 M^−1 | – | – | – | 58.19 ± 1.12% | –
